Assay outcomes as filed in PubChem BioAssay.
Shown are actives, neighbours in structure and some others; about 1.9% of the full set was active somewhere.
Rtt109 Vps75 – inhibitors of Candida albicans Rtt109/Vps75 histone acetyltransferase. Q5AAJ8. purified Rtt109/Vps75, ThioGlo CoA-SH fluorescence, 4 h. inhibition, % at 34.9 µM. 0.16% of 330,000 active;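 active = inhibition of at least 50% in every replicate; inconclusive = best replicate reaches 50% inhibition but some replicates fall short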
Target sequence (Q5AAJ8 whole entry, looked up): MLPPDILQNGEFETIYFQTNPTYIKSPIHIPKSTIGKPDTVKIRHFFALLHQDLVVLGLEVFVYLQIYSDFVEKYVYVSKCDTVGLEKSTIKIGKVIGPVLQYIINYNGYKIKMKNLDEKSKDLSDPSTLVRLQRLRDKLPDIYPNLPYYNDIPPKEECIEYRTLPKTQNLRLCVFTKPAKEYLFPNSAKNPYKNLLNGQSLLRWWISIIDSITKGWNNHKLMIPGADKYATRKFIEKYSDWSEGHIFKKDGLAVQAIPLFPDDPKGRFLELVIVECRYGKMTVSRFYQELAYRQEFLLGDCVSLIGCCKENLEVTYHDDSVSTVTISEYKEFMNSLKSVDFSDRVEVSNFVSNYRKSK
SR-BI HDL uptake – inhibitors of mouse SR-BI mediated HDL lipid uptake; Q61009; ldlA[mSR-BI] CHO cells, DiI-HDL uptake fluorescence, 3 h; inhibition, % at 12.5 µM; 0.96% of 320,000 active; AID 488896;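 active = mean replicate inhibition of at least 70% and a set share of replicates each scoring 70 or more; inconclusive = meets just one of the two criteria; inactive = fails both criteria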;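 note: 0% = median of neutral control wells and 100% = median of positive control wells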
PglD DTNB – blocks C. jejuni PglD acetyltransferase activity. purified PglD enzyme, DTNB colorimetric CoA detection. inhibition, % at 12.5 µM. 0.098% of 360,000 active; in the data active = inhibition above about 16%, passing the limit was not always enough; inconclusive = no clear call, values can overlap the other calls
SR-BI DiI-HDL act – SR-BI HDL lipid transfer activation; 0.096% of 320,000 active; activation, % at 12.5 µM; CHO ldlA[mSR-BI] cells, DiI-HDL uptake fluorescence, 3 h; 100 = double the neutral-control signal;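 active = mean replicate activation of at least 60% and every replicate at or above 60%; inconclusive = mean or all-replicate condition met, but not both; inactive = mean below 60% and not all replicates reaching 60%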;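 note: 0% = median plate neutral-control signal and 100% = twice that signal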
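Test system: SR-BI-overexpressing, LDLR-lacking CHO cells. Measured by: DiI fluorescence, bottom read. Medium: Ham's F12 with 0.5% BSA, HEPES 25 mM, pH 7.4. Timing: 3 h uptake period with compound, 37 °C.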
HIV Env fusion – blocks HIV Env-driven cell-cell fusion; AID 651610; inhibition, % at 12.3 µM; 1.1% of 360,000 active; HeLa-JRFL Env/CEM21 cell fusion, luciferase;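 active = mean replicate inhibition score of at least 50 and every replicate individually at or above 50; inconclusive = only one of the two criteria met; inactive = mean below 50 and not all replicates reaching 50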;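 note: 0% = plate neutral controls and 100% = maraviroc near 300 nM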
N-glyco inh – blocks N-linked glycosylation in D54 reporter cells | AID 588692 | reporter increase, % at 12.5 µM | D54 ERlucT glycosylation luciferase reporter, 24 h; percent of 100 nM tunicamycin response | 0.23% of 360,000 active;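 active = mean luciferase reporter signal, scaled so untreated is 0 and the glycosylation-blocking control 100, at or above a set limit in every replicate; inconclusive = mean reaches the limit but not every replicate does; inactive = mean below the limit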;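 note: luciferase carries N-glycosylation sites so blocking glycosylation raises the light; 0% = median of neutral control wells and 100% = median of 100 nM tunicamycin wells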
* marks the source's active call; other numbers are inactive results; ? = inconclusive; · = no result given; [ ] = another dose, or the depositor's remark.

SMILES	Rtt109 Vps75	SR-BI HDL uptake	PglD DTNB	SR-BI DiI-HDL act	HIV Env fusion	N-glyco inh
CCC(=O)Nc1ccc2c(c1)OC[C@@H](C)N(C(=O)c1ccc(F)cc1)C[C@H](C)[C@H](OC)CN(C)C2=O	·	·	2	·	-4[16.7 µM]	·
C[C@@H]1CN([C@H](C)CO)C(=O)c2c(c3ccccc3n2C)-c2ccccc2CO[C@H]1CN(C)S(=O)(=O)c1cccc(F)c1	·	·	1	·	49[16.7 µM]	·
O=[N+]([O-])c1cc(C(F)(F)F)ccc1NCCCCNS(=O)(=O)c1ccc2ccccc2c1	-7	-35	2	35	62*	0
O=C(Cn1ncc(Cl)c(Cl)c1=O)NC(=O)NC1CCCCC1	-15	-13	·	13	61*	1
O=C(NC1Cc2ccccc2C1)[C@H]1N[C@H]2c3ccc(C4=CCCC4)c(=O)n3C[C@H]2[C@@H]1CO	·	·	5	·	·	·
Cc1cc(N/N=C/c2c(O)ccc3ccccc23)nc(-c2ccccc2O)n1	-9	91*	8	-91	·	-6
CCc1nn2c(NCCCO)cc(C)nc2c1-c1ccc(F)cc1	5	0	6	0	-44	28*
CCOc1ccc(Br)cc1/C=N/NC(=O)c1ccncc1	7	54	-3	-54	·	4
COc1ccc(C2=CC(=O)CC(c3ccc(OC)cc3)C2)cc1 (stereo not given)	1	16	0	-16	3	2
COc1ccc(-c2cc3nc(C)n(N)c(=O)c3s2)cc1	-8	16	7	-16	84*	-20
O=C(C[C@@H]1C=C[C@@H](NC(=O)c2ccccc2)[C@@H](CO)O1)NCc1ccncn1	·	·	-1	·	0[16.7 µM]	·
CC(C)NC(=O)N(C)C[C@@H]1Oc2c(NC(=O)c3cnccn3)cccc2C(=O)N([C@@H](C)CO)C[C@H]1C	·	·	7	·	·	·
COc1cc(OC)c(C=CC(=O)c2ccccc2O)c(OC)c1	0	73*	4	-73	?	-1
Cc1ccc(C(C)C)c(OCc2ccc(C(=O)N/N=C/c3cccc(O)c3O)cc2)c1	1	136*	·	-136	-8	-11
COc1cccc2sc(Nc3nc(-c4cc5ccccc5oc4=O)cs3)nc12	-2	53	16	-53	-193	22
Cc1ccc(C(=O)N/C(=C/c2ccco2)C(=O)NCCc2c[nH]c3ccccc23)cc1	16	10	·	-10	9	45*
Cc1noc(C)c1S(=O)(=O)N(C)C[C@H]1OCCCC[C@@H](C)Oc2ccc(NC(=O)Nc3ccc4c(c3)OCO4)cc2C(=O)N([C@@H](C)CO)C[C@H]1C	·	·	3	·	-4[16.7 µM]	·
Cc1c(C(=O)NCC(C)C)sc2nc(-c3ccc(F)cc3)cn12	-20	33	0	-33	-218	0
COc1ccc(N2C(=O)CSC2c2ccc(F)c(F)c2)cc1 (stereo not given)	-5	6	2	-6	16	-2
C[C@H]1CCCCO[C@H](CN(C)C(=O)Nc2ccc(C(F)(F)F)cc2)[C@@H](C)CN([C@@H](C)CO)C(=O)c2cc(NC(=O)Nc3ccc(F)cc3)ccc2O1	·	·	1	·	77*[16.7 µM]	·
C[C@H](CO)N1C[C@H](C)[C@@H](CN(C)S(=O)(=O)c2ccc(F)cc2)Oc2cc(-c3cccc(F)c3)ccc2S1(=O)=O	·	·	1	·	?	·
CO[C@@H]1CN(C)C(=O)c2cc(NC(=O)Nc3ccccc3F)ccc2OC[C@@H](C)N(Cc2ccccc2C(=O)O)C[C@H]1C	·	·	-2	·	·	·
COc1ccc(C2NC(=O)C(C#N)=C(S)N2c2ccc(C)cc2)cc1OC (stereo not given)	24	0	·	0	24	0
CC(=O)NN=C1CCC(c2ccccc2)CC1 (stereo not given)	-4	-8	-5	8	·	2
C[C@H](CO)N1C[C@H](C)[C@H](CN(C)S(=O)(=O)c2cccc(C#N)c2)OCc2ccccc2-c2c(n(C)c3ccccc23)C1=O	·	·	7	·	57*[16.7 µM]	·
CCOc1ccc2nc(Cl)c(/C=C/C(=O)c3ccco3)cc2c1	-12	-20	·	20	-55	10
